Assay results taken from BindingDB's records for doi:10.1021/jm970159v (National Taiwan University, 1998).

Key:
[1] = target: Sigma non-opioid intracellular receptor 1 (Cavia porcellus) (UniProt Q60492); experiment: Compound is evaluated for binding affinity towards Sigma receptor using [3H]pentazocine in guinea pig brain
[2] = target: D(3) dopamine receptor (Homo sapiens, UniProt P35462); experiment: Compound is evaluated for binding affinity towards recombinant human Dopamine receptor D3 using [3H]spiperone in CHO cells at 10 uM
Sequence of D(3) dopamine receptor (P35462 as listed by the source): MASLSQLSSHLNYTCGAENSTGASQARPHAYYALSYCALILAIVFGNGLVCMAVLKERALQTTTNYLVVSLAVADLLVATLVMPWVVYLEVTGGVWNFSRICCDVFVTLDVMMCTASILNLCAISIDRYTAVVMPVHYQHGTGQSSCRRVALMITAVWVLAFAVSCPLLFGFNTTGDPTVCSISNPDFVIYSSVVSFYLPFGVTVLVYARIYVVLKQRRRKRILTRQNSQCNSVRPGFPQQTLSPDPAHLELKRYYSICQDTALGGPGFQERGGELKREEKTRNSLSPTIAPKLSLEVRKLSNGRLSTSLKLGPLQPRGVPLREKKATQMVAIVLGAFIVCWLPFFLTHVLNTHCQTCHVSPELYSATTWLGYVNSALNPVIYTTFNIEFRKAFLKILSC
Method in brief: (§1)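 Single-concentration screen at 10 µM in contract radioligand binding assays. Records whether inhibition of specific radioligand binding stayed below 50%.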

[3] = target: Histamine H1 receptor (Cavia porcellus, UniProt P31389); experiment: Compound is evaluated for binding affinity towards Histamine H1 receptor using [3H]pyrilamine in guinea pig lung at 10 uM
Sequence of Histamine H1 receptor (P31389 whole entry): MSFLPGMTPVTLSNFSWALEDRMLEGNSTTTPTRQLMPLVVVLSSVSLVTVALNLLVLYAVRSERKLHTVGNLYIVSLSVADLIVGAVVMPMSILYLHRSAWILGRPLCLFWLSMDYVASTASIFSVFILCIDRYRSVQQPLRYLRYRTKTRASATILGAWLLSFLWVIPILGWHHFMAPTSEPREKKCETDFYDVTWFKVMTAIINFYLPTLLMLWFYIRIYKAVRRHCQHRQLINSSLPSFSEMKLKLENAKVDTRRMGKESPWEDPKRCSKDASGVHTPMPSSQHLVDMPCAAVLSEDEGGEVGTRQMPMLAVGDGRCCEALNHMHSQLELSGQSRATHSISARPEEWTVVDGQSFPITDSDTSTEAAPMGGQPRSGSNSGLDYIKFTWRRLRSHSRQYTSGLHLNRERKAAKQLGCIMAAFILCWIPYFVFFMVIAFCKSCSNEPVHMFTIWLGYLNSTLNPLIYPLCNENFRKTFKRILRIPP
Method in brief: as §1

Sequence of Sigma non-opioid intracellular receptor 1 (Cavia porcellus) (Q60492 whole entry, looked up): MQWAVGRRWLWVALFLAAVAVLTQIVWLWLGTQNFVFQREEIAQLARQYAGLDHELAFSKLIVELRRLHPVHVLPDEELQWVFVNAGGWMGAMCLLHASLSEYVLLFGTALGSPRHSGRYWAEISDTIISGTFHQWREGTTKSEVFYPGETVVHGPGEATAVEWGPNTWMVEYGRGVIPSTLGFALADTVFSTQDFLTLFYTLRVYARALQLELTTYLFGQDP

Compound	Ki [1]	Ki [2]	Ki [3]
COc1ccccc1N1CCN(CC2CN3C(=O)Nc4ccccc4C3=N2)CC1 (stereo not drawn) [2-[4-(2-Methoxy-phenyl)-piperazin-1-ylmethyl]-2,6-dihydro-3H-imidazo[1,2-c]quinazolin-5-one]	4 µM		
COc1ccccc1N1CCN(CCn2c(=O)[nH]c3ccccc3c2=O)CC1 [3-{2-[4-(2-Methoxy-phenyl)-piperazin-1-yl]-ethyl}-1H-quinazoline-2,4-dione]	> 10 µM		
COc1ccccc1N1CCN(C[C@H]2CN=C3c4ccccc4N=C(SC)N32)CC1		> 10 µM	> 10 µM
COc1ccccc1N1CCN(CC2CN=C3c4ccccc4NC(=O)N32)CC1 (stereo not drawn) [3-[4-(2-Methoxy-phenyl)-piperazin-1-ylmethyl]-2,6-dihydro-3H-imidazo[1,2-c]quinazolin-5-one]	> 6.27 µM		

More lines, now with the values ahead:

Ki [1]	Ki [2]	Ki [3]	Compound
6.52 µM			COc1ccccc1N1CCN(Cc2cnc3c4ccccc4nc(O)n23)CC1 [3-[4-(2-Methoxy-phenyl)-piperazin-1-ylmethyl]-6H-imidazo[1,2-c]quinazolin-5-one]
1.5 µM			Oc1nc2ccccc2c2ncc(CN3CCN(c4ccccc4Cl)CC3)n12 [3-[4-(2-Chloro-phenyl)-piperazin-1-ylmethyl]-6H-imidazo[1,2-c]quinazolin-5-one]
0.743 µM			COc1ccccc1N1CCN(Cc2cn3c(=O)[nH]c4ccccc4c3n2)CC1 [2-[4-(2-Methoxy-phenyl)-piperazin-1-ylmethyl]-6H-imidazo[1,2-c]quinazolin-5-one]
